Experimental data pooled from the literature.
Protocols differ between the studies behind these lines.
RET V804M: Proto-oncogene tyrosine-protein kinase receptor Ret (RET, Homo sapiens, UniProt P07949, V804M)
RET: Proto-oncogene tyrosine-protein kinase receptor Ret (RET, Homo sapiens, UniProt P07949)
RET V804L: Proto-oncogene tyrosine-protein kinase receptor Ret (RET, Homo sapiens, UniProt P07949, V804L)

COc1ccc(CN2C3CC2CN(c2ccc(-c4cc(OCC(C)(C)O)cn5ncc(C#N)c45)cn2)C3)cn1  ΔTm (RET V804M; thermal stability; DSF; 10 µM): 6.4 °C
COc1ccc(-c2cn3cc(C(=O)N4CC(O)C4)nc3c(=O)n2C)c(F)c1  remaining activity (RET; enzyme activity; inhibitor; radiometric; 0.1 µM): 117%
CCCCN(CCCC)C(=O)CN1C[C@H](c2cc(OC)c3c(c2)OCO3)[C@@H](C(=O)O)[C@@H]1CC(C)(C)CCC  remaining binding (RET; cell-free assay; competition with immobilised ligand; 1 µM): 100%
CC/C(=N\NC(=O)NCc1cccc(O)c1)c1ccc(O)c(C)c1O  inhibition (Proto-oncogene tyrosine-protein kinase receptor Ret (RET, Homo sapiens, UniProt P07949, G691S); enzyme activity; inhibitor; 0.1 µM): 5.6%
CC(C)(O)c1cncc(-c2nc3ccc(F)cc3n2C2CC2)c1  remaining binding (RET V804M; cell-free assay; competition with immobilised ligand; 1 µM): 100%
Nc1ncnc2occ(-c3ccc(NC(=O)Nc4cc(C(F)(F)F)ccc4F)cc3)c12  remaining signal (RET; cell-free assay; 20 µM): 0%
CNC(=O)Nc1ccc2c(c1)[C@@]1(CC2)OC(=O)N(CC(=O)N(Cc2ccc(F)cc2)[C@@H](C)C(F)(F)F)C1=O  remaining binding (RET V804L; cell-free assay; competition with immobilised ligand; 1 µM): 94%
Cc1ccc2c(=O)c(C(=O)Nc3ccc(C)c(C)c3)cn(CC(=O)NC3CCCC3)c2n1  remaining activity (RET; enzyme activity; inhibitor; radiometric; 0.1 µM): 114%
C[C@H](c1ccnc(Nc2nc3ccc(-c4cc(N(C)C)ncn4)cc3[nH]2)c1)N1CCN(C(=O)CC(F)(F)F)CC1  remaining binding (RET V804L; cell-free assay; competition with immobilised ligand; 0.1 µM): 83%
COc1cc(NC(=O)Nc2cc(C)c3nc(NC(=O)c4ccccc4)sc3c2)cc(OC)c1  remaining activity (RET; enzyme activity; inhibitor; radiometric; 0.1 µM): 123%
CO[C@]1(C(=O)N[C@@H](C)c2ccc(-n3cc(F)cn3)nc2)CC[C@H](c2nc(C)cc(Nc3cc(C)[nH]n3)n2)CC1  ΔTm (Proto-oncogene tyrosine-protein kinase receptor Ret (RET, Homo sapiens, UniProt P07949, L760A); thermal stability; DSF; 10 µM): 11.9 °C
COc1cc(NC(=O)Nc2cc(OC)c3nc(NC(=O)c4ccccc4)sc3c2)cc(OC)c1  remaining activity (RET; enzyme activity; inhibitor; radiometric; 0.1 µM): 112%
CCCOc1ccc(OC)c(F)c1C(=O)c1ccc(C(=O)N[C@@H]2CNC[C@H]2NC(=O)c2ccc3[nH]ncc3c2)cc1  remaining activity (RET; enzyme activity; inhibitor; 10 µM): 1%
